# Screening results (PubChem BioAssay)
# Compounds with a hit are over-represented: about 3.7% of the library has one in this group of screens.
# Cl transport mod: modulators of human KCC2 chloride dependent transport; Q9H2X9; KCC2 cells, thallium flux FluoZin-2 fluorescence; B-score of Tl+ flux slope (higher = more flux/activation; lower = inhibition) at 10 µM; 190,000 compounds, 2.2% hits; AID 1456;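 active = thallium flux slope and its plate-corrected score both differing from the plate sample mean at a set confidence after two filtering rounds, in either direction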;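 note: slope of fluorescence scaled to starting intensity during 10 to 20 s after thallium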
# NPY1 pot ag: potentiators or agonists of human neuropeptide Y receptor Y1; activation, % at 3.6 µM; 220,000 compounds, 0.37% hits; NPY-Y1 expressing cells, potentiator/agonist activation; AID 1304; P25929; in the data active = activation above about 33%, passing the limit was not always enough;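 note: cells stimulated with NPY at EC10 then isoproterenol at EC100; 0% = low agonist plus stimulus and 100% = saturating agonist plus stimulus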
# NPY Y2 blocker: blocks the human neuropeptide Y Y2 receptor; P49146; NPY-Y2 expressing cells, antagonist mode; inhibition, % at 2.7 µM; 140,000 compounds, 0.99% hits; AID 793; in the data active = inhibition above about 17%;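 note: 0% = vehicle with agonist challenge and 100% = reference antagonist with challenge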
# Target sequence (P49146 whole entry, looked up): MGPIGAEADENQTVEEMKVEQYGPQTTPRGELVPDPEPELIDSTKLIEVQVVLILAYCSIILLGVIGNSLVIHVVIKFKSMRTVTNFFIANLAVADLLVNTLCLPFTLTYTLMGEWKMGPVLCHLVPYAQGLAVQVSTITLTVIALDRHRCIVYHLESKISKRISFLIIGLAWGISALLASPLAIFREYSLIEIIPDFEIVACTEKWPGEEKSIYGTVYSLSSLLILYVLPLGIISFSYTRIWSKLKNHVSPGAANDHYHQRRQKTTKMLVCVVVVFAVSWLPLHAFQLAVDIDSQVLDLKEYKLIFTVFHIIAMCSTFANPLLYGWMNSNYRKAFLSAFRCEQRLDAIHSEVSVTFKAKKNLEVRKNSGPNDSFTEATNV
# NPY Y1 blocker: NPY-Y1 (human) receptor antagonism; P25929; HEK293-CNG Y1 cells, membrane potential fluorescence; NPY at EC95, then isoproterenol; inhibition, % at 3.6 µM; 200,000 compounds, 1% hits; AID 1040;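 active = inhibition above the campaign mean inhibition of all tested compounds plus 3 SD, cut at about 20% in these data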;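 note: 0% = DMSO wells given NPY plus isoproterenol and 100% = isoproterenol alone without NPY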
#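 Material: HEK293 Y1/CNG channel cell line; also added: NPY (25 nM), isoproterenol (1 µM), Ro 20-1724 (25 µM); doses: one concentration, 3.6 µM, in 0.4% DMSO; schedule: compound incubation 1 h at room temperature, readout 45 min post-stimulation; technique: membrane potential fluorescence; measure: fluorescence ratio normalized to % inhibition between controls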
# Furin inhibitor: inhibitors of human furin. P09958. purified furin, fluorogenic substrate cleavage. inhibition, % at 20 µM or 30 µM. 220,000 compounds, 0.061% hits; in the data active = inhibition above about 25%
# NPY-Y2 PAM-ag: potentiates or activates human NPY-Y2 receptor; P49146; cells expressing NPY-Y2, potentiator/agonist read-out; activation, % at 3.6 µM; 220,000 compounds, 0.45% hits; AID 1359; in the data active = activation above about 27%;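 note: cells stimulated with NPY near EC25 plus isoproterenol at EC100; 0% = vehicle plus submaximal agonist and 100% = vehicle plus saturating agonist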
# Numbers without * were called inactive; i = inactive; . = not tested or not shown.
SMILES,Cl transport mod,NPY1 pot ag,NPY Y2 blocker,NPY Y1 blocker,Furin inhibitor,NPY-Y2 PAM-ag
COc1cc(/C=C2\SC(=S)N(NS(=O)(=O)c3ccccc3)C2=O)ccc1O,-3.2,-26,.,.,2,-14
O=C(COC(=O)c1cc([N+](=O)[O-])ccc1NCCO)c1ccc(Cl)cc1,-1.5,-16,-3,-3,-11,3
Cc1cccc(CCNS(=O)(=O)c2ccc(S(=O)(=O)N3CCC(C)CC3)cc2)c1,-0.35,3,1,22*,-20,-3
COc1ccccc1C(=O)Nc1ccc(CN2CCCCC2)cc1,0.63,-9,1,6,-13,-8
CCn1c(SCC(=O)NC(=O)NCc2ccco2)nc2sc(C)c(C)c2c1=O,16*,-30,3,10,-11,-18
CCOC(=O)c1cc(C)sc1/N=C/C1C(=O)CC(C)(C)CC1=O,0.29,4,2,0,26*,13
CCOc1ccc(NC(=O)CCCc2cc(-c3ccc(OCC)cc3)on2)cc1,0.17,7,0,0,6,-27
CCN(CCN(C)C)C(=O)c1ccc2c(c1NCCO)C(=O)c1ccccc1C2=O,0.069,47*,.,-11,-15,40*
COC(=O)CSc1ncnc2c1cnn2Cc1ccccc1,-0.087,1,4,1,-10,-1
O=C(Cc1ccccc1)Nc1nc(=O)c2ccccc2s1,4.1*,-1,3,5,-22,1
N#Cc1c2c(c(-c3ccccc3Cl)[nH]c1=S)CCCC2,40*,3,.,1,-12,-2
O=C1NC(Cc2c[nH]c3ccccc23)C(=O)N1CCOc1ccccc1 (configuration not stated),-0.36,6,2,-1,-32,11
CCOCCCNC(=O)c1ccc(N2CCCC2)c(NS(=O)(=O)c2ccc(C)cc2)c1,0.56,58*,.,-9,-13,33*
O=C(O)CCc1ccc(-c2ccc(F)cc2)n1Cc1ccco1,-0.93,80*,0,-10,-8,71*
O=C(COC(=O)CSc1cccc2cccc(Cl)c12)Nc1ncc(C(F)(F)F)cc1Cl,-1.1,-44,14,2,-9,-21
NNC(=O)c1ccc(CSc2n[nH]c(=O)[nH]c2=O)cc1,0.42,13,.,.,-27,12
O=C(NC(=S)NNC(=O)c1cccs1)c1ccc(Br)o1,15*,-7,2,5,-16,2
S=c1nc[nH]c2c1sc1nc(-c3ccccc3)c3c(c12)CCCC3,20*,-3,-2,0,-5,11
COCCNC(=O)C(c1ccccc1)N(Cc1cccs1)C(=O)Cn1nnc2ccccc21 (configuration not stated),.,-12,2,-5,-22,-1
COc1ccc(-c2csc(NC(=O)c3cccc(S(=O)(=O)N4CCN(C)CC4)c3)n2)cc1,0.76,24,0,-2,-13,8
O=C(NCCCN1CCOCC1)c1ccco1,.,-12,1,-5,-18,6
COc1ccc(/C=C(/NC(=O)c2ccco2)C(=O)N2CCCC2=O)cc1,0.0059,15,.,-4,-8,19
COc1ccc(CC2(C)OC(c3ccc(C)c([N+](=O)[O-])c3)=NN2C(C)=O)cc1 (configuration not stated),-1.9,-27,.,.,-14,-32
CC1C(c2ccccc2)N(C)C(c2ccccc2)C(C)C1(O)C#Cc1ccccc1 (configuration not stated),0.89,-34,18*,14,-17,-12
O=C(CCC1CCCN(C(=O)c2ccc3[nH]ccc3c2)C1)N1CCN(c2ccccn2)CC1 (configuration not stated),-1.3,2,.,4,-15,-13
SMILES,Cl transport mod,NPY1 pot ag,NPY Y2 blocker,NPY Y1 blocker,Furin inhibitor,NPY-Y2 PAM-ag
CC1Nc2ccccc2C(=O)N1NC(=O)c1ccc(Br)cc1 (configuration not stated),1.2,-5,.,-2,-25,-12
Cc1ccc(Cl)cc1N1CCN(CC(=O)Nc2ccc(CN3CCCCC3)cc2)CC1,-0.69,-87,14,36*,-17,-28
COc1ccc(C(=O)CNc2ccc(C)cc2C)cc1,0.017,-6,.,.,-19,-5
Clc1ccc(NC2=NCCCCC2)cc1,-0.11,7,1,46*,-35,10
CC(C)COC(=O)Nc1nnc(SCCOc2ccccc2)s1,-0.4,-49,14,29*,-15,-23
CC(C)N(C)CCOC(=O)C1COc2ccccc2O1 (configuration not stated),i,20,.,.,-23,4
C[C@]12CCC(=O)C=C1[C@H](O)C[C@@H]1[C@@H]2[C@@H](O)C[C@@]2(C)[C@H]1CC[C@]2(O)C(=O)CO,2.6,117*,0,-13,0,101*
COc1ccc(-n2c(SCc3ccccn3)nc3c(c2=O)SCC3)cc1OC,-2,6,.,2,-5,-5
CC(c1ccccc1)n1c(-c2ccncc2)n[nH]c1=S (configuration not stated),-0.61,2,0,-1,-18,16
Clc1cccc(-c2nn3c(Cn4cnc5ccccc54)nnc3s2)c1,-1.3,-17,8,8,34*,-1
CC(C)(C)C(=O)/C=c1\[nH]c(=O)/c(=C\c2ccc(F)cc2)s1,.,0,4,2,-13,-4
c1ccc2c(c1)nc(N1CCCCC1)c1ccccc12,-0.99,-23,.,.,-7,-44
Cc1ccc(S(=O)(=O)N2CCN(c3nccnc3C#N)CC2)cc1,-0.18,-12,.,.,-9,11
O=C(NCCCn1ccnc1)c1cc([N+](=O)[O-])cc([N+](=O)[O-])c1,0.49,61*,1,1,-32,78*
CCOC(=O)c1ccc(N2C(=O)C3CC=C(C)CC3C2=O)cc1 (configuration not stated),.,-27,0,25*,-11,-26
O=C(Cc1cccs1)N1CCN(c2ccc([N+](=O)[O-])cc2)CC1,-0.55,15,.,2,-23,7
Clc1ccc(COc2cccc(CNCc3ccncc3)c2)cc1,-1,-25,.,8,-11,3
Cc1ccc(NC(=S)N/N=C/c2c(Cl)cccc2Cl)c(C)c1,53*,-37,12,9,-18,-3
COC(=O)N(NC(=O)C(O)(c1ccccc1)c1ccccc1)c1ccccc1,-0.59,-37,22*,33*,-8,-11
Cn1cnnc1SCc1ccccc1Br,.,108*,-1,-3,-21,80*
CCC(C)OC(=O)C[N+](C)(C)CCOC1CC2CCC1(C)C2(C)C (configuration not stated),-1.2,-25,.,21*,-16,-3
O=C(c1ccc2c(c1)OCO2)N(Cc1ccco1)C1(C(=O)NC2CCCCC2)CCCCC1,-0.79,-44,28*,51*,-1,-7
C[C@]12CCC(=O)C=C1CC[C@@H]1[C@@H]2[C@@H](O)C[C@@]2(C)[C@H]1CC[C@]2(O)C(=O)CO,-0.63,2,1,0,-20,5
CCOC(=O)c1ccc(CC(=O)c2ccc(O)cc2O)o1,-1,34,2,-3,-8,35*
CCCCn1c(=O)[nH]c(=O)c2c1nc(-c1ccccc1F)n2Cc1ccccc1OC,-2,19,.,2,-25,-4
